Measurements taken from ChEMBL document CHEMBL2311492, “Small molecule amides as potent ROR-γ selective modulators” (Bioorg Med Chem Lett, 2013).
≈ marks a conversion by molar mass, not a printed value. Calls of active or inactive are those of the source. The calls are words filed in the database; no cut-off is given here.

Key:
[1] = molecular target: T1, Bile acid receptor (Homo sapiens) (UniProt Q96RI1); assay: Modulation of FXR (unknown origin)
T1 sequence (whole entry): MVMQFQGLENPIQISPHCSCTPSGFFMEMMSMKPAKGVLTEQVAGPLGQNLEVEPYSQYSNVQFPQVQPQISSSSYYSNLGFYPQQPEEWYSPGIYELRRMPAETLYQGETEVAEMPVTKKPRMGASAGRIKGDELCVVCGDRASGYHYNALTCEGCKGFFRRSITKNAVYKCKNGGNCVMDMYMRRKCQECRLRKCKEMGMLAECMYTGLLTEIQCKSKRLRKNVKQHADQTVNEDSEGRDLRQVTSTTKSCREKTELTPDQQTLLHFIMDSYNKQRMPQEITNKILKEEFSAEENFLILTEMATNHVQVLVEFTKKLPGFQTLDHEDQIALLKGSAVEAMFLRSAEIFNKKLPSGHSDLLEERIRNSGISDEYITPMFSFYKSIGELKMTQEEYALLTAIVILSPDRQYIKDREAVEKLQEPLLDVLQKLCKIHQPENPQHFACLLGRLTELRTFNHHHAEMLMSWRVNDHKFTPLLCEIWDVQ

Cytochrome P450 3A4 = Cytochrome P450 3A4 (Homo sapiens, UniProt P08684); assay: Inhibition of CYP3A4 (unknown origin) at 10 uM; assay type: ADME
Cytochrome P450 3A4, sequence (P08684 whole entry): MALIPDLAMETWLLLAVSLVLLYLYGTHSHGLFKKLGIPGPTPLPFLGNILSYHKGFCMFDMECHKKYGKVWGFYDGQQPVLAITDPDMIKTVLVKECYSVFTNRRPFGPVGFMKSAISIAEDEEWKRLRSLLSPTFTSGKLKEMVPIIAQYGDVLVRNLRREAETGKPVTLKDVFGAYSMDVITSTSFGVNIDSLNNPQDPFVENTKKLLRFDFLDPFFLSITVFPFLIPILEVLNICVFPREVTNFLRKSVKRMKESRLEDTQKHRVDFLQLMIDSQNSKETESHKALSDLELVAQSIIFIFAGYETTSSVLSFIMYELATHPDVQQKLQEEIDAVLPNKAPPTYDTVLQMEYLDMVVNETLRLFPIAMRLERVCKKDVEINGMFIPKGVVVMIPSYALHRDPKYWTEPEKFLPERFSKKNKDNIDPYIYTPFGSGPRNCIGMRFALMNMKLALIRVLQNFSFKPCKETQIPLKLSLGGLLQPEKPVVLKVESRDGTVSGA

[2] = Solubility of the compound in phosphate buffered saline at 100 uM at pH 7.4 after 20 hrs; assay type: physicochemical; conditions: buffer, pH 7.4, 20 h
In short: (§1)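 100 µM compound solutions shaken at room temperature for 20 hr in PBS pH 7.4 or sodium citrate buffer pH 5.0; dissolved concentration reported in µM.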

Brain = assay: Brain penetration in C57Bl6 mouse brain at 10 mg/kg, ip after 6 hrs; assay type: ADME, organism-based; parameters: dose 10 mg/kg, route intraperitoneal; conditions: in vivo
Cytochrome P450 2D6 = Cytochrome P450 2D6 (Homo sapiens, UniProt P10635); assay: Inhibition of CYP2D6 (unknown origin) at 10 uM; assay type: ADME
Cytochrome P450 2D6, sequence (P10635 whole entry): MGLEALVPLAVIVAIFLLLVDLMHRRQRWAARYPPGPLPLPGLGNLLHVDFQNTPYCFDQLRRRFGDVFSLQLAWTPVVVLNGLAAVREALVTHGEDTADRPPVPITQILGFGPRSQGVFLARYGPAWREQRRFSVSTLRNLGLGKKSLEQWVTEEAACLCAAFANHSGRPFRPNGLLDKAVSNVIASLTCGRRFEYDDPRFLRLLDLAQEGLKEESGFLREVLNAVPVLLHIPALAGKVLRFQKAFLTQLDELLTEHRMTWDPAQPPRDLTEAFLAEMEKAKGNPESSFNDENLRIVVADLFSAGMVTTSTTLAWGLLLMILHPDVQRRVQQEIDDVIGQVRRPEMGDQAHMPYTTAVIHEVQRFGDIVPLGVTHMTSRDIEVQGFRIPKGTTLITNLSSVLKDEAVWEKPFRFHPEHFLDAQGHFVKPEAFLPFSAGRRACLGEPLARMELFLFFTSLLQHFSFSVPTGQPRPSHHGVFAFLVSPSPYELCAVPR

Cytochrome P450 1A2 = molecular target: T2, Cytochrome P450 1A2 (Homo sapiens, UniProt P05177); assay: Inhibition of CYP1A2 (unknown origin) at 10 uM; assay type: ADME
T2 sequence (P05177 whole entry): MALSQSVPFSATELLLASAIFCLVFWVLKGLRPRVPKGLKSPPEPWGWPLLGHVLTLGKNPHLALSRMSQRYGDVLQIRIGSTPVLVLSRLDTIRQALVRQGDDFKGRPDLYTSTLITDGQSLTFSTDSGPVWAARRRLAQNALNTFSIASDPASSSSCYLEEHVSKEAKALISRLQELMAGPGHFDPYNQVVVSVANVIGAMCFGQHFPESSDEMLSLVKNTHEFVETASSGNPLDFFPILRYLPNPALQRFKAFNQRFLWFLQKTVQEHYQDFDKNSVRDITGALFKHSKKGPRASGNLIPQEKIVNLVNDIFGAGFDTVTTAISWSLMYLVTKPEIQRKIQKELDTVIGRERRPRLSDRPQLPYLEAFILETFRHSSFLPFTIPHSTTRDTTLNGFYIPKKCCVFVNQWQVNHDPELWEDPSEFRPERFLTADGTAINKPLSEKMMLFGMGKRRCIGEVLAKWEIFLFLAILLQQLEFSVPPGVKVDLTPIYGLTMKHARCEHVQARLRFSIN

Cytochrome P450 2C9 = Cytochrome P450 2C9 (Homo sapiens, UniProt P11712); assay: Inhibition of CYP2C9 (unknown origin) at 10 uM; assay type: ADME
Cytochrome P450 2C9, sequence (P11712 whole entry): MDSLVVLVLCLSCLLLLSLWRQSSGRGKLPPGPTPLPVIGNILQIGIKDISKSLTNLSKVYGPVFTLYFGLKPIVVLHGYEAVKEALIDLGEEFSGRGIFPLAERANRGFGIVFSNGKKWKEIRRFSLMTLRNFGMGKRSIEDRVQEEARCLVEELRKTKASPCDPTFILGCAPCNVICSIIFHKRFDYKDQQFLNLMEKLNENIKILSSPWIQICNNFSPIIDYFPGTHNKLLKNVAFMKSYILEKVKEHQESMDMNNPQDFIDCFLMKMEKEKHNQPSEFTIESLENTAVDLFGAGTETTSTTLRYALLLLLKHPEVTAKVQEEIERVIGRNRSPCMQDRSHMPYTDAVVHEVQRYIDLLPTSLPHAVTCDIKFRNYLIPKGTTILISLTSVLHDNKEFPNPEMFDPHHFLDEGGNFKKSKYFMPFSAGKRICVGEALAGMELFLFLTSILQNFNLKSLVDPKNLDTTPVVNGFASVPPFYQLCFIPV

[3] = Drug level in C57Bl6 mouse brain at 10 mg/kg, ip after 6 hrs; assay type: ADME, organism-based; parameters: dose 10 mg/kg, route intraperitoneal; conditions: read-out: Drug uptake
[4] = Solubility of the compound in sodium citrate buffer at 100 uM at pH 5 after 20 hrs; assay type: physicochemical; conditions: pH 5, 20 h; in short: as §1
[5] = molecular target: T3, Oxysterols receptor LXR-alpha (Homo sapiens) (UniProt Q13133); assay: Modulation of LXR-alpha (unknown origin)
T3 sequence (whole entry): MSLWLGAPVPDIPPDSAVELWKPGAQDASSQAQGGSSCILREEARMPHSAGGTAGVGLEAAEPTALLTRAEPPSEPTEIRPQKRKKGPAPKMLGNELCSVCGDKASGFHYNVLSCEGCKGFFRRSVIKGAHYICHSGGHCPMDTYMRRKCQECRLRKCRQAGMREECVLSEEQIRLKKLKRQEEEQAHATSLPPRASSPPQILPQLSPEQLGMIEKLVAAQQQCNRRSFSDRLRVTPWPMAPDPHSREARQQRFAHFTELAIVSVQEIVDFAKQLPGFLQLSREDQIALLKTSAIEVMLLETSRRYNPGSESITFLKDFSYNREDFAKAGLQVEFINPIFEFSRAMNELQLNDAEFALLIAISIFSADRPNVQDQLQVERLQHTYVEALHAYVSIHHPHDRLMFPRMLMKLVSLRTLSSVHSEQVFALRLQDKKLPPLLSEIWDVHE

[6] = Plasma concentration in C57Bl6 mouse at 10 mg/kg, ip after 6 hrs; assay type: ADME, organism-based; parameters: dose 10 mg/kg, route intraperitoneal
[7] = molecular target: T4, Nuclear receptor ROR-gamma (Homo sapiens, UniProt P51449); assay: Displacement of [3H]-T0903017 from GST-tagged ROR-gamma (unknown origin) after 20 hrs
T4 sequence (P51449 whole entry): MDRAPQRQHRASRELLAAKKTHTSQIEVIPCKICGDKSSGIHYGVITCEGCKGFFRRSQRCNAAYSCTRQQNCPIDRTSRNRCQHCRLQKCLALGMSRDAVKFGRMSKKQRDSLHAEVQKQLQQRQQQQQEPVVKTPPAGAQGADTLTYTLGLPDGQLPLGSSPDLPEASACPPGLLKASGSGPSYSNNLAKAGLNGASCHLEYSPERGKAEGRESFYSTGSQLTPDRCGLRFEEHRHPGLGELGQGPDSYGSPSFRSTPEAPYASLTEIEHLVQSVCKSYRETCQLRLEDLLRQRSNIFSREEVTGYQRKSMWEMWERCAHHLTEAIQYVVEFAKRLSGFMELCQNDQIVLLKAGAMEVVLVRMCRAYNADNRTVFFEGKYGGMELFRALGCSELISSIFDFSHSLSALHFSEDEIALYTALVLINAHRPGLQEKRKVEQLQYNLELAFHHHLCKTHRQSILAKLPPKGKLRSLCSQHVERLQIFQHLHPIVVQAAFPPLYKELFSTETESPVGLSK

inhibition (INH) (Cytochrome P450 3A4)	solubility [2]	inhibition (INH) (Cytochrome P450 2D6)	inhibition (INH) (Cytochrome P450 1A2)	inhibition (INH) (Cytochrome P450 2C9)	solubility [4]	IC50 [7]	SMILES	other results
97%	15.6 µM (≈ 6.89 µg/mL)	15%	3%	92%	15.2 µM (≈ 6.71 µg/mL)		COc1cc(O)c(C(CC(=O)N2CC(C)CC(C)C2)c2ccc3c(c2)OCO3)c(OC)c1 (stereo not drawn)	Activity [1]: inactive; Drug uptake (Brain): 260%; concentration at 6 h [3]: 780 nM; Activity [5]: inactive; concentration at 6 h [6]: 300 nM
75%	18 µM (≈ 7.7 µg/mL)	-7%	4%	65%	19.5 µM (≈ 8.34 µg/mL)		COc1ccc(C(CC(=O)N2CC(C)CC(C)C2)c2c(O)cc(OC)cc2OC)cc1 (stereo not drawn)	
						Not Active	COc1ccc(C(CC(=O)N2CCCC2)c2c(O)cc(OC)cc2OC)cc1 (stereo not drawn)	
70%	12.7 µM (≈ 5.43 µg/mL)	-11%	-22%	53%	6 µM (≈ 2.57 µg/mL)		COc1cc(O)c(C(CC(=O)N2CC(C)CC(C)C2)c2ccccc2OC)c(OC)c1 (stereo not drawn)	

Second part, the molecule before the results:

SMILES	inhibition (INH) (Cytochrome P450 3A4)	solubility [2]	inhibition (INH) (Cytochrome P450 2D6)	inhibition (INH) (Cytochrome P450 1A2)	inhibition (INH) (Cytochrome P450 2C9)	solubility [4]	IC50 [7]	other results
COc1ccc(C(CC(=O)NC2CCCC2)c2c(O)cc(OC)cc2OC)cc1 (stereo not drawn)							Not Active	
COc1ccc(C(CC(=O)NCc2ccccc2)c2c(O)cc(OC)cc2OC)cc1 (stereo not drawn)							Not Active	
COc1ccc(C(CC(=O)N2CCOCC2)c2c(O)cc(OC)cc2OC)cc1 (stereo not drawn)							Not Active	
COc1ccc(C(CC(=O)N2CCCCC2)c2c(O)cc(OC)cc2OC)cc1 (stereo not drawn)							Not Active	
